For this test, the target named is T1, Proteinase-activated receptor 1 (Homo sapiens) (UniProt P25116).
T1 sequence (whole entry): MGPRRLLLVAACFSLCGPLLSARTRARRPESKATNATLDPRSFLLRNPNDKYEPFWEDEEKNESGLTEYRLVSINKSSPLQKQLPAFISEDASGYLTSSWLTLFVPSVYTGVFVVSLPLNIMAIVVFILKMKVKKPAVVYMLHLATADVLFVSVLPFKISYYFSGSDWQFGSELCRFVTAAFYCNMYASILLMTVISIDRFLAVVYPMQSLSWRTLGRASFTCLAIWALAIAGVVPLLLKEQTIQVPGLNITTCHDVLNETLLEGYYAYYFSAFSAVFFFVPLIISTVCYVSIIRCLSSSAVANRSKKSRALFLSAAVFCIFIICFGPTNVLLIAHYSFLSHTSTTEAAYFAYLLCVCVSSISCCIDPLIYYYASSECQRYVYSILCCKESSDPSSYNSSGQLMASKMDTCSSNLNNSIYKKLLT
Briefly: Antagonist activity at PAR1 in human platelets assessed as inhibition of SFLLRN-induced aggregation at 10 uM after 5 mins relative to vehicle-treated control. It counts as functional. The gist of the method: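 Human donors who had taken no platelet-altering drugs for two weeks gave venous blood into 3.2% buffered citrate. Spun at 250×g for 7 min to give PRP, then 900×g for 10 min to give PPP, which served as optical reference and diluent. Diluted PRP was preincubated 5 min at 37 °C with compound or DMSO vehicle, then challenged with SFLLRN. Maximal optical aggregation at 5 min was compared with SFLLRN/vehicle to give % inhibition.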

The structures appear in SMILES notation.

A word on the inhibition: it is the change of the read-out against control, counted positive when it falls. For the compound `NCC[C@H](NC(=O)[C@H](Cc1ccc(F)c(F)c1)NC(=O)Nc1ccc2c(CN3CCCC3)nn(Cc3c(Cl)cccc3Cl)c2c1)C(=O)NCc1ccccc1`, the inhibition was found to be 98%.

For the origin of these results see ChEMBL document CHEMBL2150871, “Design, synthesis and biological evaluation of new peptide-based ureas and thioureas as potential antagonists of the thrombin receptor PAR1” (Eur J Med Chem, 2012).
